Test results as given in publication PMC4371900 (International Journal of Nanomedicine, 2015).

Assays:
Cytostatic assay = format: cell-based; conditions: human, Huh 5-2 cells
In short: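 Huh 7 cells carrying subgenomic HCV replicon (Huh 5-2) were seeded at 5·10^3 cells/well in complete DMEM with G418. After 24 h, serial dilutions of test compound (free or γ-CD complex) were added in complete DMEM without G418. Cells proliferated 3 days at 37°C. Cell number was read by CellTiter 96 AQueous One.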

[1] = test system: genotype 1b Con1 HCV sub-genomic replicon (Huh 5-2 cells); assay: Antiviral assay with Huh 5-2 cells; format: cell-based, hepatitis C virus

Question: For `OC[C@H]1O[C@@H]2O[C@H]3[C@H](O)[C@@H](O)[C@@H](O[C@H]4[C@H](O)[C@@H](O)[C@@H](O[C@H]5[C@H](O)[C@@H](O)[C@@H](O[C@H]6[C@H](O)[C@@H](O)[C@@H](O[C@H]7[C@H](O)[C@@H](O)[C@@H](O[C@H]8[C@H](O)[C@@H](O)[C@@H](O[C@H]9[C@H](O)[C@@H](O)[C@@H](O[C@H]1[C@H](O)[C@H]2O)O[C@@H]9CO)O[C@@H]8CO)O[C@@H]7CO)O[C@@H]6CO)O[C@@H]5CO)O[C@@H]4CO)O[C@@H]3CO` [γ-CD, γ-cyclodextrin], which viability at 3 days (Cytostatic assay) is on record?
Answer: 100%

Question: What about the luminescence ([1]; control tests with compound-free γ-CD (data not shown)) of the same compound?
Answer: 100%

Question: What about the “antiviral activity in cell assays” value ([1]; delivered alone, free in solution) of the same compound?
Answer: did not show antiviral activity
